# Data as given in ChEMBL document CHEMBL4689842, “EUbOPEN Chemogenomics Library wave 1” (2021).
# How the values were obtained:
# U2OS = experiment: Multiplex assay against U2OS; type: toxicity, cell-based; conditions: human
# In short: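 Live cells were stained at seeding with Hoechst33342, BioTracker Green Microtubule Cytoskeleton Dye, MitoTracker Red and Annexin V Alexa Fluor 680. Following compound addition, they were imaged on a CQ1 microscope at 37°C and 5% CO2 and gated by CellPathfinder machine learning into Hoechst high-intensity objects or normal cells, with normal cells split into healthy, pyknosed or fragmented nuclei and pyknosed cells into mitotic or apoptotic. Tubulin, mitochondrial-mass and membrane-permeability phenotypes are per cents of healthy-nucleus cells.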
# Fibroblast = experiment: Incucyte cell viability with human fibroblast; type: toxicity, cell-based; conditions: 10 µM, compound concentration 10 uM; further: filed as whole numbers so only -1 and 0 and 1 occur
# [1] = 12 h, 1 µM, compound concentration 1 uM, replicate 1
# [2] = 12 h, 1 µM, compound concentration 1 uM, replicate 2
# [3] = 12 h, 10 µM, compound concentration 10 uM, replicate 1
# [4] = 12 h, 10 µM, compound concentration 10 uM, replicate 2
# [5] = 24 h, 1 µM, compound concentration 1 uM, replicate 1
# [6] = 24 h, 1 µM, compound concentration 1 uM, replicate 2
# [7] = 24 h, 10 µM, compound concentration 10 uM, replicate 1
# [8] = 24 h, 10 µM, compound concentration 10 uM, replicate 2
# [9] = 48 h, 1 µM, compound concentration 1 uM, replicate 1
# [10] = 48 h, 1 µM, compound concentration 1 uM, replicate 2
# [11] = 48 h, 10 µM, compound concentration 10 uM, replicate 1
# [12] = 48 h, 10 µM, compound concentration 10 uM, replicate 2
structure (smiles),measurement,setting,value
CCCn1c(=O)c2[nH]c(C34CC5CC(CC3C5)C4)nc2n(CCC)c1=O [ROLOFYLLINE],Population Apoptotic (%),U2OS; [1],50%
same,Population Fragmented Nuclei (%),U2OS; [1],14%
same,Population Healthy Nuclei (%),U2OS; [1],77%
same,Population Hoechst High Intensity Objects (%),U2OS; [1],7%
same,Population Membrane Permeable-Phenotype (%),U2OS; [1],9%
same,Population Mitochondria Different-Phenotype (%),U2OS; [1],8%
same,Population Mitotic Cells (%),U2OS; [1],50%
same,Population Normal (%),U2OS; [1],92%
same,Population Pyknosed Nuclei (%),U2OS; [1],8%
same,Population Tubulin-Different-Phenotype (%),U2OS; [1],18%
same,Total Cell Count,U2OS; [1],123
same,Population Apoptotic (%),U2OS; [2],71%
same,Population Fragmented Nuclei (%),U2OS; [2],4%
same,Population Healthy Nuclei (%),U2OS; [2],88%
same,Population Hoechst High Intensity Objects (%),U2OS; [2],3%
same,Population Membrane Permeable-Phenotype (%),U2OS; [2],12%
same,Population Mitochondria Different-Phenotype (%),U2OS; [2],15%
same,Population Mitotic Cells (%),U2OS; [2],28%
same,Population Normal (%),U2OS; [2],96%
same,Population Pyknosed Nuclei (%),U2OS; [2],7%
same,Population Tubulin-Different-Phenotype (%),U2OS; [2],20%
same,Total Cell Count,U2OS; [2],81
same,Population Apoptotic (%),U2OS; [3],58%
same,Population Fragmented Nuclei (%),U2OS; [3],7%
same,Population Healthy Nuclei (%),U2OS; [3],76%
same,Population Hoechst High Intensity Objects (%),U2OS; [3],13%
same,Population Membrane Permeable-Phenotype (%),U2OS; [3],32%
same,Population Mitochondria Different-Phenotype (%),U2OS; [3],80%
same,Population Mitotic Cells (%),U2OS; [3],41%
same,Population Normal (%),U2OS; [3],86%
same,Population Pyknosed Nuclei (%),U2OS; [3],17%
same,Population Tubulin-Different-Phenotype (%),U2OS; [3],97%
same,Population Apoptotic (%),U2OS; [4],55%
same,Population Fragmented Nuclei (%),U2OS; [4],13%
same,Population Healthy Nuclei (%),U2OS; [4],74%
same,Population Hoechst High Intensity Objects (%),U2OS; [4],3%
same,Population Membrane Permeable-Phenotype (%),U2OS; [4],46%
same,Population Mitochondria Different-Phenotype (%),U2OS; [4],73%
same,Population Mitotic Cells (%),U2OS; [4],44%
same,Population Normal (%),U2OS; [4],96%
same,Population Pyknosed Nuclei (%),U2OS; [4],12%
same,Population Tubulin-Different-Phenotype (%),U2OS; [4],100%
same,Total Cell Count,U2OS; [4],99
same,Population Apoptotic (%),U2OS; [5],50%
same,Population Fragmented Nuclei (%),U2OS; [5],9%
same,Population Healthy Nuclei (%),U2OS; [5],74%
same,Population Hoechst High Intensity Objects (%),U2OS; [5],2%
same,Population Membrane Permeable-Phenotype (%),U2OS; [5],5%
same,Population Mitochondria Different-Phenotype (%),U2OS; [5],5%
same,Population Mitotic Cells (%),U2OS; [5],50%
same,Population Normal (%),U2OS; [5],97%
same,Population Pyknosed Nuclei (%),U2OS; [5],15%
same,Population Tubulin-Different-Phenotype (%),U2OS; [5],10%
same,Total Cell Count,U2OS; [5],136
same,Population Apoptotic (%),U2OS; [6],40%
same,Population Fragmented Nuclei (%),U2OS; [6],7%
same,Population Healthy Nuclei (%),U2OS; [6],88%
same,Population Hoechst High Intensity Objects (%),U2OS; [6],5%
same,Population Membrane Permeable-Phenotype (%),U2OS; [6],6%
same,Population Mitochondria Different-Phenotype (%),U2OS; [6],11%
same,Population Mitotic Cells (%),U2OS; [6],60%
same,Population Normal (%),U2OS; [6],94%
same,Population Pyknosed Nuclei (%),U2OS; [6],4%
same,Population Tubulin-Different-Phenotype (%),U2OS; [6],15%
same,Total Cell Count,U2OS; [6],83
same,Population Apoptotic (%),U2OS; [7],60%
same,Population Fragmented Nuclei (%),U2OS; [7],13%
same,Population Healthy Nuclei (%),U2OS; [7],60%
same,Population Hoechst High Intensity Objects (%),U2OS; [7],10%
same,Population Membrane Permeable-Phenotype (%),U2OS; [7],38%
same,Population Mitochondria Different-Phenotype (%),U2OS; [7],84%
same,Population Mitotic Cells (%),U2OS; [7],39%
same,Population Normal (%),U2OS; [7],89%
same,Population Pyknosed Nuclei (%),U2OS; [7],26%
same,Population Tubulin-Different-Phenotype (%),U2OS; [7],98%
same,Total Cell Count,U2OS; [7],105
same,Population Apoptotic (%),U2OS; [8],56%
same,Population Fragmented Nuclei (%),U2OS; [8],9%
same,Population Healthy Nuclei (%),U2OS; [8],58%
same,Population Hoechst High Intensity Objects (%),U2OS; [8],5%
same,Population Membrane Permeable-Phenotype (%),U2OS; [8],41%
same,Population Mitochondria Different-Phenotype (%),U2OS; [8],81%
same,Population Mitotic Cells (%),U2OS; [8],43%
same,Population Normal (%),U2OS; [8],94%
same,Population Pyknosed Nuclei (%),U2OS; [8],31%
same,Population Tubulin-Different-Phenotype (%),U2OS; [8],100%
same,Total Cell Count,U2OS; [8],120
same,Population Apoptotic (%),U2OS; [9],72%
same,Population Fragmented Nuclei (%),U2OS; [9],9%
same,Population Healthy Nuclei (%),U2OS; [9],78%
same,Population Hoechst High Intensity Objects (%),U2OS; [9],4%
same,Population Membrane Permeable-Phenotype (%),U2OS; [9],2%
same,Population Mitochondria Different-Phenotype (%),U2OS; [9],10%
same,Population Mitotic Cells (%),U2OS; [9],27%
same,Population Normal (%),U2OS; [9],95%
same,Population Pyknosed Nuclei (%),U2OS; [9],12%
same,Population Tubulin-Different-Phenotype (%),U2OS; [9],10%
same,Total Cell Count,U2OS; [9],168
same,Population Apoptotic (%),U2OS; [10],43%
same,Population Fragmented Nuclei (%),U2OS; [10],5%
same,Population Healthy Nuclei (%),U2OS; [10],84%
same,Population Hoechst High Intensity Objects (%),U2OS; [10],2%
same,Population Membrane Permeable-Phenotype (%),U2OS; [10],8%
same,Population Mitochondria Different-Phenotype (%),U2OS; [10],21%
same,Population Mitotic Cells (%),U2OS; [10],56%
same,Population Normal (%),U2OS; [10],97%
same,Population Pyknosed Nuclei (%),U2OS; [10],9%
same,Population Tubulin-Different-Phenotype (%),U2OS; [10],17%
same,Total Cell Count,U2OS; [10],103
same,Population Apoptotic (%),U2OS; [11],69%
same,Population Fragmented Nuclei (%),U2OS; [11],18%
same,Population Healthy Nuclei (%),U2OS; [11],43%
same,Population Hoechst High Intensity Objects (%),U2OS; [11],12%
same,Population Membrane Permeable-Phenotype (%),U2OS; [11],35%
same,Population Mitochondria Different-Phenotype (%),U2OS; [11],60%
same,Population Mitotic Cells (%),U2OS; [11],30%
same,Population Normal (%),U2OS; [11],87%
same,Population Pyknosed Nuclei (%),U2OS; [11],37%
same,Population Tubulin-Different-Phenotype (%),U2OS; [11],96%
same,Total Cell Count,U2OS; [11],157
same,Population Apoptotic (%),U2OS; [12],66%
same,Population Fragmented Nuclei (%),U2OS; [12],19%
same,Population Healthy Nuclei (%),U2OS; [12],39%
same,Population Hoechst High Intensity Objects (%),U2OS; [12],4%
same,Population Membrane Permeable-Phenotype (%),U2OS; [12],81%
same,Population Mitochondria Different-Phenotype (%),U2OS; [12],68%
same,Population Mitotic Cells (%),U2OS; [12],33%
same,Population Normal (%),U2OS; [12],95%
same,Population Pyknosed Nuclei (%),U2OS; [12],40%
same,Population Tubulin-Different-Phenotype (%),U2OS; [12],100%
same,Total Cell Count,U2OS; [12],168
same,Growth Rate,"Fibroblast; 0 h, replicate number 1, timepoint 0 hours",0
same,Growth Rate,"Fibroblast; 6 h, replicate number 1, timepoint 6 hours",0
same,Growth Rate,"Fibroblast; 12 h, replicate number 1, timepoint 12 hours",0
same,Growth Rate,"Fibroblast; 18 h, replicate number 1, timepoint 18 hours",0
same,Growth Rate,"Fibroblast; 24 h, replicate number 1, timepoint 24 hours",0
